Measured values published in PubChem BioAssay.
Calls of active or inactive are those of the source.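 Rule for the calls, unless noted: active = viability loss from added drug above about 55%, and viability with drug at most 40%, in both replicates (limit read from the data, passing the limit was not always enough); inconclusive = both conditions met in only one replicate; inactive = neither replicate meets both conditions.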

Key:
[1] = reduced viability of SK-BR-3 breast cancer cells – cell-based, 24 h, human, pilot screen (AID 572;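 active = viability at or below 10% of carrier control in both of two separate runs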;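 note: compound exposure lasted between 18 and 24 h rather than exactly 24 h; 100% = carrier-treated control wells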); conditions: SK-BR-3 viability, CellTiter-Glo luminescence, at 10 µM, stronger effect = lower value
[2] = HUVEC growth inhibition – cell-based, human, primary screen (AID 575;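 active = viability at or below 30% in both replicate assays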;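 note: 100% = median of untreated cell wells with 0.1% DMSO on each plate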); conditions: HUVEC proliferation, CellTiter-Glo luminescence, 72 h; at 10 µM; stronger effect = lower value
How it was run: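 System – primary HUVEC, no more than 12 passages · Medium – Low-serum (2% FBS) EBM, supplemented · Times – 72 h exposure, 37 °C, 5% CO2, 30 min RT equilibration · Measured by – luminescent ATP assay · Read-out – % viability relative to median vehicle-well signal on each plate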

[3] = H69AR cell proliferation blockers – human, duplicate replicates, primary screen (AID 580;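 active = viability at or under a set limit in both replicates, limit being median viability minus 3 SD, cut at about 48% in these data, passing the limit was not always enough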;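 note: 100% = mean luminescence of untreated wells and 0% = no signal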); conditions: H69AR lung tumor cells viability, ATP luminescence, 72 h; at 10 µM; stronger effect = lower value
[4] = MRP1 drug-resistance reversers in H69AR cells – cell-based, doxorubicin co-treatment, pilot screen (AID 601); conditions: CellTiter-Glo, 72 h, at 10 µM; for differential viability (reversal): stronger effect = higher value
[5] = yeast transport mutant growth inhibition pilot in 384-well plates, post-Golgi transport modulator project (AID 636; in the data active = inhibition above about 31%); conditions: absorbance 615 nm, about 18 h, stronger effect = higher value
[6] = growth suppression of yeast trafficking mutant, preliminary HTS, modulators of trafficking downstream of Golgi apparatus project, 1536-format plate, OD 615 nm (AID 637; in the data active = inhibition above about 30%); conditions: yeast transport mutant growth, absorbance 615 nm, 18 h; stronger effect = higher value
[7] = H69AR cells + 2 uM doxorubicin, measured here: viability with 2 uM doxorubicin, stronger effect = lower value
[8] = H69AR cells, compound alone cytotoxicity

| SMILES | viability [1] | viability [2] | viability [3] | differential viability (reversal) ([4]; H69AR cells + 2 uM doxorubicin) | viability [4, 7] [%] | viability [4, 8] [%] | inhibition [5] | inhibition [6] |
| --- | --- | --- | --- | --- | --- | --- | --- | --- |
| Cc1ccc(-c2nnc(N3CCN(C(=O)CN4C(=O)c5ccccc5C4=O)CC3)c3ccccc23)cc1 | 84% (inactive) | 73% (inactive) | 94% (inactive) | -0.335% (inactive) | 94.3 | 94 | -1.23% (inactive) | -4.03% (inactive) |
| O=S(=O)(c1cccc(S(=O)(=O)N2CCC(N3CCCCC3)CC2)c1)N1CCOCC1 | 103% (inactive) | 98.9% (inactive) | 93.6% (inactive) | 9.45% (inactive) | 84.2 | 93.6 | -0.78% (inactive) | -2.95% (inactive) |
| CCCc1cc(=O)[nH]c(Nc2ccc(OC)c(Cl)c2)n1 | 115% (inactive) | 76.1% (inactive) | 70.6% (inactive) | -7.59% (inactive) | 78.2 | 70.6 | -3.51% (inactive) | 4.43% (inactive) |
| COc1ccc(Cl)cc1NC(=O)CCN1CCN(c2ccccc2C)CC1 | 70% (inactive) | 110% (inactive) | 97.1% (inactive) | 5.5% (inactive) | 91.6 | 97.1 | -8.11% (inactive) | -0.36% (inactive) |
| Cc1ccc(S(=O)(=O)N2CCN(S(=O)(=O)N(C)C)CC2)cc1 | 123% (inactive) | 107% (inactive) | 103% (inactive) | 8.38% (inactive) | 94.7 | 103 | -3.15% (inactive) | -4.68% (inactive) |
| O=C(NS(=O)(=O)c1ccc(NC(=O)C2CCCO2)cc1)c1ccccc1 (stereo not drawn) | 79% (inactive) | 103% (inactive) | 92.8% (inactive) | 4.17% (inactive) | 88.7 | 92.8 | -6.35% (inactive) | -0.55% (inactive) |
| CCc1nnc(SCc2cn3c(C)cc(C)nc3n2)n1N | 96% (inactive) | 96.5% (inactive) | 108% (inactive) | 15.7% (inactive) | 92.2 | 108 | -1.89% (inactive) | -4.91% (inactive) |
| Cc1ccc(C2=Nc3ccccc3NC(C)(c3ccc(C)o3)C2)o1 (stereo not drawn) | 95% (inactive) | 79% (inactive) | 64% (inactive) | -10.7% (inactive) | 74.7 | 64 | 3.97% (inactive) | 27.1% (inactive) |
| O=C(CN1C(=O)COc2ccccc21)N(Cc1cccnc1)Cc1ccccc1F | 78% (inactive) | 96.6% (inactive) | 83.5% (inactive) | 8.57% (inactive) | 74.9 | 83.5 | -2.97% (inactive) | 0.55% (inactive) |
| CCOc1ccc(N2CC(C(=O)NCCc3ccc(OC)c(OC)c3)CC2=O)cc1 (stereo not drawn) | 108% (inactive) | 97.6% (inactive) | 94.5% (inactive) | 3.03% (inactive) | 91.4 | 94.5 | -11% (inactive) | 2.26% (inactive) |
| Cc1cc(C(=O)Nc2ccc(S(=O)(=O)Nc3onc(C)c3C)cc2)cs1 | 101% (inactive) | 101% (inactive) | 99.4% (inactive) | 2.97% (inactive) | 96.4 | 99.4 | -3.38% (inactive) | 0% (inactive) |
| Cn1ncc2c(Nc3ccccc3Br)ncnc21 | 109% (inactive) | 101% (inactive) | 106% (inactive) | 13.5% (inactive) | 92.8 | 106 | -7.67% (inactive) | -2.55% (inactive) |
| CN1CCN(c2nc3c(c(=O)n(C)c(=O)n3C)n2Cc2cccc3ccccc23)CC1 | 129% (inactive) | 77.5% (inactive) | 84% (inactive) | 26.6% (inactive) | 57.4 | 84 | 0% (inactive) | 0.16% (inactive) |
| Cn1nc(C(C)(C)C)cc1C(=O)NCc1ccc(N2CCCC2=O)cc1 | 87% (inactive) | 15.1% (active) | 99% (inactive) | -3.59% (inactive) | 103 | 99 | -5.34% (inactive) | 0.91% (inactive) |
| CNC(=O)Oc1ccc2c(c1)[C@]1(C)CCN(C)[C@@H]1N2C | 112% (inactive) | 104% (inactive) | 93.9% (inactive) | -7% (inactive) | 101 | 93.9 | -3.12% (inactive) | 2% (inactive) |
| CC1=C(C)C(=O)C(CCCCC#CCCCC#CCO)=C(C)C1=O | 62% (inactive) | 78.8% (inactive) | 56.6% (inactive) | 23.8% (inactive) | 32.8 | 56.6 | 2.99% (inactive) | -1.5% (inactive) |
| Cc1cccc(CC(=O)Nc2c3c(nn2-c2cccc(Cl)c2)CS(=O)C3)c1 (stereo not drawn) | 104% (inactive) | 88.9% (inactive) | 85.2% (inactive) | -10.9% (inactive) | 96.1 | 85.2 | 1.3% (inactive) | -6.72% (inactive) |
| Cc1cc(C)n2nc(SCC(=O)N(C)Cc3ccccc3)nc2n1 | 109% (inactive) | 107% (inactive) | 81.7% (inactive) | -20.2% (inactive) | 102 | 81.7 | -6.85% (inactive) | 1.82% (inactive) |

| SMILES | viability [1] | viability [2] | viability [3] | differential viability (reversal) ([4]; H69AR cells + 2 uM doxorubicin) | viability [4, 7] [%] | viability [4, 8] [%] | inhibition [5] | inhibition [6] |
| --- | --- | --- | --- | --- | --- | --- | --- | --- |
| Cc1ccccc1Nc1nc(N)nc(CSCc2c(C)noc2C)n1 | 88% (inactive) | 101% (inactive) | 96.4% (inactive) | -1.78% (inactive) | 98.2 | 96.4 | 3.51% (inactive) | 3.09% (inactive) |
| CC(C)Cc1ccc(C(C)C(=O)O)cc1 (stereo not drawn) | 99% (inactive) | 84.3% (inactive) | 97.8% (inactive) | 5.44% (inactive) | 92.3 | 97.8 | -1.95% (inactive) | 7.17% (inactive) |
| Cc1ccc2cc(C(c3nnnn3C3CCCC3)N3CCN(c4ccc(F)cc4)CC3)c(=O)[nH]c2c1 (stereo not drawn) | 93% (inactive) | 101% (inactive) | 67.6% (inactive) | 8.08% (inactive) | 59.6 | 67.6 | -5.6% (inactive) | 1.27% (inactive) |
| CCn1c(Cc2ccccc2)nnc1SCC(=O)Nc1cc(C)on1 | 109% (inactive) | 114% (inactive) | 98.7% (inactive) | 7.78% (inactive) | 91 | 98.7 | -5.06% (inactive) | -2.95% (inactive) |
| Cc1cc(NC(=O)c2ccccc2)ncc1NC(=O)c1ccco1 | 94% (inactive) | 96.2% (inactive) | 109% (inactive) | 9.27% (inactive) | 99.9 | 109 | -4.42% (inactive) | 0.32% (inactive) |
| COCCOC(=O)C1=C(C)NC(C)=C(C(=O)OC(C)C)C1c1cccc([N+](=O)[O-])c1 (stereo not drawn) | 89% (inactive) | 65.2% (inactive) | 77.4% (inactive) | -19% (inactive) | 96.4 | 77.4 | 1.56% (inactive) | 16.2% (inactive) |
| O=C1C2CC=C(Cl)CC2C(=O)N1CNc1ccccn1 (stereo not drawn) | 112% (inactive) | 108% (inactive) | 98.8% (inactive) | -6.09% (inactive) | 105 | 98.8 | -2.05% (inactive) | 5.65% (inactive) |
| CC(C)(C)NCC(O)c1cc(O)cc(O)c1 (stereo not drawn) | 127% (inactive) | 109% (inactive) | 98.9% (inactive) | 7.49% (inactive) | 91.4 | 98.9 | -2.73% (inactive) | 2.5% (inactive) |
| COc1cccc(Nc2nnc(SCC(=O)N3CC(C)OC(C)C3)s2)c1 (stereo not drawn) | 92% (inactive) | 75.3% (inactive) | 102% (inactive) | 2.69% (inactive) | 99.1 | 102 | -2.4% (inactive) | -0.36% (inactive) |
| COc1ccc(-c2nnnn2C)cc1S(=O)(=O)NCc1ccccc1 | 93.5% (inactive) | 117% (inactive) | 95.7% (inactive) | 4.64% (inactive) | 91.1 | 95.7 | -0.26% (inactive) | -2.17% (inactive) |
| Cc1ccc(S(=O)(=O)NC(C)C(=O)Nc2ccc(C(N)=O)cc2)cc1 (stereo not drawn) | 81% (inactive) | 88.4% (inactive) | 100% (inactive) | 4.08% (inactive) | 96 | 100 | -0.27% (inactive) | -5.81% (inactive) |
| CCN(CCCNC(=O)COc1cc(=O)n(CC)c2ccccc12)c1ccccc1 | 86% (inactive) | 56.9% (inactive) | 74.7% (inactive) | 5.79% (inactive) | 68.9 | 74.7 | -5.32% (inactive) | -4.75% (inactive) |
| O=C(CN(c1ccc(F)cc1)S(=O)(=O)c1ccc2c(c1)OCCO2)Nc1cccnc1 | 77% (inactive) | 89.5% (inactive) | 100% (inactive) | -0.85% (inactive) | 101 | 100 | -8.77% (inactive) | -3.82% (inactive) |
| Cc1ccc(S(=O)(=O)NCC(c2cccnc2)N(C)C)cc1 (stereo not drawn) | 96% (inactive) | 109% (inactive) | 95.1% (inactive) | -8.1% (inactive) | 103 | 95.1 | -5.75% (inactive) | 1.82% (inactive) |
| COc1ccc(NC(=O)N(C2CCCCC2)C2CCN(C(C)C)CC2)c(OC)c1 | 87% (inactive) | 100% (inactive) | 103% (inactive) | 19.4% (inactive) | 83.2 | 103 | -2.73% (inactive) | -7.87% (inactive) |
| Cc1ccc(S(=O)(=O)NC(=O)NN2CCCCCC2)cc1 | 112% (inactive) | 81.1% (inactive) | 114% (inactive) | 14% (inactive) | 100 | 114 | -3.38% (inactive) | 4.17% (inactive) |
| COCC(=O)N(C)c1nnc(-c2ccccn2)s1 | 83% (inactive) | 111% (inactive) | 105% (inactive) | 13.6% (inactive) | 91.3 | 105 | -2.57% (inactive) | -1.09% (inactive) |
| COc1ccccc1NC1=NC(c2ccc(Cl)cc2)N=C(N)N1 (stereo not drawn) | 91% (inactive) | 68.2% (inactive) | 10% (active) | -30.4% (inactive) | 40.5 | 10 | -5.27% (inactive) | 0% (inactive) |
